The format of data set [1] is in vivo, human. The note with it: for AUC / AUC_%Extrap_obs: geometric mean (CV%). The gist of the method: (§1)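 Randomized two-sequence crossover in healthy adults, ≥10-day washout. Single oral 4-mg rosiglitazone was given alone on day 1, or on day 3 of the test compound regimen (1250 mg loading dose on day 1, then 750 mg once daily for 7 more days), after a 10-h fast. K2EDTA blood was drawn predose to 120 h and plasma stored at ~−70°C. LC-MS/MS, LLOQ 0.500 ng/mL. GMR (90%CI) came from a linear mixed effect model.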

Data set [2] in a line: Safety and tolerability in phase 1 study. Format: in vivo, human. The gist of the method:
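Healthy adults in a two-period crossover: single oral 4-mg rosiglitazone alone, and the test compound (1250 mg on day 1, 750 mg daily for 7 days) with rosiglitazone on day 3. Dosing was fasted. Adverse events were recorded from informed consent until 14 days after the last dose and graded by intensity.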

Data set [3] in a line: Phase 1 study: plasma PK of SCY‐078 after loading dose and repeat daily doses. Format: in vivo, human. In outline: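 Healthy adults fasted 10 h, then took the oral test compound: 1250-mg loading dose on day 1, then 750 mg once daily for 7 more days. Blood was drawn predose and 0.5–24 h on day 1, predose and 0.5–16 h on day 3, and as troughs before dosing on days 4–8. K2EDTA plasma was centrifuged at 2000 g and stored at ~−70°C. Validated LC-MS/MS, LLOQ 5.00 ng/mL.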

Data set [4] deals with CYP2C8. In words: In vitro CYP2C8 inhibition. Format: in vitro ADME.
Data set [5] concerns CYP2C8. The settings on record: inhibition of CYP2C8‐mediated N‐desethyl‐amodiaquine activity; ref Wring SA, Park SM, unpublished data on file; cited from earlier work.
In the next data set the test system is other CYP isoforms. The settings on record: ref Wring SA, Park SM, unpublished data on file; cited from earlier work.
The conditions of data set [6]: cited from earlier work.
The next data set deals with Candida species. The note with it: in vivo murine models for invasive fungal infections with Candida species; cited from earlier work.
For data set [7] the following is noted: phase 1 drug‐drug interaction study; cited from earlier work.
The subject of data set [8] is Candida and Aspergillus species clinical isolates. The note with it: cited from earlier work.
Data set [9] is classed as in vivo, human. The settings on record: metabolite; for t½: mean (SD); for Tmax: median (minimum, maximum). In outline: as §1
The mark [10] stands for this setting: both, human, plasma, oral, 4 mg.
Where [11] appears, read: rosiglitazone 4 mg + SCY‐078 750 mg, day 3, n = 17.
Where [12] appears, read: rosiglitazone 4 mg alone, day 1, n = 17.
Where [13] appears, read: all treatments pooled, 24 subjects.
[14] abbreviates: both, human, plasma, po, 1250 mg.
Where [15] appears, read: rosiglitazone 4 mg + SCY‐078 750 mg, day 3, n = 17, geometric mean (CV%).
Setting [16] is: rosiglitazone 4 mg alone, day 1, n = 17, geometric mean (CV%).

Like-named read-outs stand apart in the source and are kept apart here.

As a reminder, the half-life is how long it takes for the measured level to halve. A lower half-life goes with fast loss. Turning to `CN(CCOc1ccc(CC2SC(=O)NC2=O)cc1)c1ccccn1` (stereo not shown) [Rosiglitazone, rosiglitazone], in data set [1] (setting [10]), the Cmax stood at 295 ng/mL, the Tmax amounted to 0.5 h and the half-life was 3.7 h. Also, the AUC in data set [1] (both, human, plasma, oral, AUC0‐24h, rosiglitazone 4 mg + SCY‐078 750 mg, day 3, n = 17) turned out to be 1420 µg·h/mL. Further, the AUC in [1] (both, human, plasma, oral, AUC0‐last, rosiglitazone 4 mg + SCY‐078 750 mg, day 3, n = 17) stood at 1440 µg·h/mL. Moreover, in data set [1] (geometric mean ratio (90%CI)), the “AUC0‐24h GMR rosiglitazone + SCY‐078 vs rosiglitazone alone” value is 0.98 (0.89‐1.08), the “AUC0‐last GMR rosiglitazone + SCY‐078 vs rosiglitazone alone” value is listed as 0.99 (0.90‐1.10), the “AUC GMR rosiglitazone + SCY‐078 vs rosiglitazone alone” value is listed as 0.99 (0.90‐1.10) and the “Cmax GMR rosiglitazone + SCY‐078 vs rosiglitazone alone” value is recorded as 0.80 (0.70‐0.90). The AUC_%Extrap_obs in data set [1] (setting [11]) is on record as 0.71 (62.2) %. For the same molecule, the AUC_%Extrap_obs in [1] (setting [12]) was 0.58 (74.3) %. Further, the “treatment‐emergent AE: diarrhea” value in [2] (all treatments pooled (rosiglitazone alone and with SCY‐078), 24 subjects) is on record as 58.3%. Moreover, in data set [2] (setting [13]), the “serious AEs and deaths” value is reported as “no serious AEs”; the “treatment‐emergent AE: abdominal pain” value was found to be 41.7%; the “treatment‐emergent AE: contact dermatitis” value was 8.3%; the “treatment‐emergent AE: dizziness” value is given as 8.3%. In data set [2] (setting [13]), the “treatment‐emergent AE: headache” value was determined as 16.7%, the “treatment‐emergent AE: menstruation irregularity” value was 12.5%, the “treatment‐emergent AE: nausea” value was found to be 41.7% and the “treatment‐emergent AE: somnolence” value was 8.3%. For the same molecule, the “treatment‐emergent AE: vomiting” value in [2] (setting [13]) was 25%. In addition, in data set [2] (rosiglitazone in the presence and absence of repeat doses of SCY‐078, healthy subjects), the tolerability entry is “generally well tolerated”.

A word on the IC50: it is the midpoint of a concentration-inhibition curve. Regarding `CC(C)[C@@H](C)[C@@]1(C)CC[C@]2(C)[C@H]3CC[C@@H]4[C@@]5(COC[C@@]4(C)[C@@H](OC[C@](C)(N)C(C)(C)C)[C@H](n4ncnc4-c4ccncc4)C5)C3=CC[C@@]2(C)[C@@H]1C(=O)O` [SCY‐078], the Tmax in [3] (both, human, plasma, oral) was 6 h. Further, in data set [3] (setting [14]), the AUC was 11.6 µg·h/mL, the Tmax came out at 6 h and the concentration at 24 h came out at 294 ng/mL. In addition, in [3] (both, human, plasma, po, 1250 mg, Cmax, day 1, oral 1250‐mg loading dose, fasted, geometric mean (CV%)), the Cmax was 783 ng/mL. For the same molecule, in data set [3] (day 3, once‐daily oral regimen, molar equivalent of ∼0.93 μg/mL), the “maximum concentration in plasma” value came out at 1.28 µM. For the same molecule, the absorption result in data set [3] (following the loading dose and repeated daily doses) is “well absorbed”. Besides, the “unbound concentration in plasma as % of the CYP2C8 IC50” value in the data set with CYP2C8 [4] (day 3 Cmax, based on 99.7% binding to plasma proteins) is given as about 3%. In the data set with CYP2C8 [4] (day 3 total Cmax vs IC50), the “plasma Cmax exceeds the in vitro CYP2C8 IC50” value is “approximately 4 fold”. Besides, the IC50 in the data set with CYP2C8 [5] was about 0.3 µM. In addition, in the data set on other CYP isoforms, the “IC50 values for other CYP isoforms, fold higher than CYP2C8” value is over 5 fold. Moreover, the “binding to plasma proteins” value in data set [6] was 99.7%. In addition, the efficacy target exposure in the data set with Candida species was 11.2 μg·h^2/mL. Further, the interaction with tacrolimus entry in data set [7] was “no clinically relevant interaction”. The “in vitro activity against Candida and Aspergillus species clinical isolates” value in [8] was “potent in vitro activity”. Besides, the “activity against azole‐resistant, most echinocandin‐resistant, and multidrug‐resistant strains of Candida species” value in data set [8] (in vitro) is reported as “retained activity”.

Consider `O=C1NC(=O)C(Cc2ccc(OCCNc3ccccn3)cc2)S1` (stereo not shown) [N‐Desmethylrosiglitazone, N‐desmethylrosiglitazone], for which the AUC in data set [9] (0 to infinity, rosiglitazone 4 mg + SCY‐078 750 mg, day 3, n = 17, geometric mean (CV%)) is listed as 2260 (15.5) μg·hr/mL. Further, in [9] (geometric mean ratio (90%CI)), the “AUC0‐24h GMR rosiglitazone + SCY‐078 vs rosiglitazone alone” value is 0.97 (0.89‐1.06), the “AUC0‐last GMR rosiglitazone + SCY‐078 vs rosiglitazone alone” value is given as 1.03 (0.95‐1.12), the “AUC GMR rosiglitazone + SCY‐078 vs rosiglitazone alone” value is given as 1.03 (0.95‐1.12) and the “Cmax GMR rosiglitazone + SCY‐078 vs rosiglitazone alone” value is 0.97 (0.88‐1.07). For the same molecule, in data set [9] (setting [15]), the AUC0‐24h turned out to be 1.31 µg·h/mL, the AUC0‐last was 2.24 µg·h/mL, the AUC_%Extrap_obs is on record as 0.90 (45.6) % and the Cmax is recorded as 70.4 (16.4) ng/mL. In data set [9] (setting [11]), the t½ is recorded as 15.2 (2.3) h and the Tmax was 8.0 (6.0, 16.0) h. Moreover, in data set [9] (setting [16]), the AUC0‐24h is 1.34 µg·h/mL, the AUC0‐last turned out to be 2.17 µg·h/mL, the AUC_%Extrap_obs is given as 0.91 (52.4) % and the Cmax was 72.8 (17.6) ng/mL. In data set [9] (setting [12]), the t½ is on record as 14.5 (2.4) h and the Tmax is recorded as 6.0 (4.0, 12.0) h.

These data come from PMC6175093 (Journal of Clinical Pharmacology, 2018).
